Calls of active or inactive are those of the source. The rule behind the calls is not given here.

Assay [1] deals with SW480. In words: Antiproliferative activity against human SW480 cells at 2.5 to 10 uM measured after 48 hrs by EdU staining based assay. The class given is functional, cell-based. Conditions: dose 2.5-10 µM. An outline of the steps: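 Cells exposed to a range of compound concentrations for 48 h, then EdU click-chemistry staining with DAPI counterstain. Confocal high-content imaging; DAPI-positive nuclei counted as total and EdU-positive as proliferating.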

For assay [2], the system named is HCT-116. In words: Induction of cell cycle arrest in human HCT-116 cells assessed as reduction in accumulation at G1 phase at 10 uM measured after 48 hrs by PI/RNaseA staining based flow cytometry assay. Format: functional.

With `CCC(=O)Nc1cccc(Oc2nc(Nc3ccc(N4CCN(C)CC4)cc3)ncc2Cl)c1`, the result in assay [1] and in assay [2] was Active.

The values are drawn from ChEMBL document CHEMBL4813921, “Optimization of WZ4003 as NUAK inhibitors against human colorectal cancer” (Eur J Med Chem, 2021).
